According to ChEMBL document CHEMBL1126740, “(S)- and (R)-8-(di-n-propylamino)-6,7,8,9-tetrahydro-3H-benz[e]indole-1-carbaldehyde: a new class of orally active 5-HT1A-receptor agonists” (J Med Chem, 1993):
Active and inactive are the calls of the source. The calls are words filed in the database; no cut-off is given here.

Key:
[1] = species on record: Rattus norvegicus; experiment: Compound was tested for 5HT, Dopamine agonist mediated response in reserpine pretreated rats; mix DA, 5-HT syndrome; type: functional, organism-based
How it was run: (§1)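 Male Sprague-Dawley rats (200–300 g) were given reserpine 5 mg/kg sc 18 h before testing, then the test drug sc in the neck (n = 4). Motor activity was recorded by photocells for 30 min, with gross behaviour observed throughout. 5-HT syndrome: flat body posture, extended limbs, reciprocal forepaw treading. DA response: locomotion and stereotypies.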

[2] = tested on: Rattus norvegicus; experiment: In vivo evaluation for 5-HTP accumulation in the corpus striatum in male rats (sc); type: functional
How it was run: (§2)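 Male Sprague-Dawley rats were pretreated with reserpine 5 mg/kg sc 18 h before dosing. DOPA and 5-HTP in limbic system, striatum and hemispheres were measured by HPLC with electrochemical detection. Dose-response curves used 4–6 dose levels (n = 4) for each region; ED50 was estimated graphically. Partial responses are given as the maximal % reduction at the highest dose tested.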

[3] = tested on: Rattus norvegicus; experiment: In vivo evaluation for 5-HTP accumulation in the hemispheres in male rats (sc); type: functional; how it was run: as §2
[4] = tested on: Rattus norvegicus; experiment: In vivo evaluation for 5-HTP accumulation in the limbic system in male rats (sc); type: functional; how it was run: as §2
[5] = tested on: Rattus norvegicus; experiment: In vivo evaluation for DOPA accumulation in the hemispheres in male rats at highest dose tested; inactive; type: functional, organism-based; how it was run: as §2
[6] = tested on: Rattus norvegicus; experiment: Maximal reduction in percent (Partial response) of DOPA accumulation rat limbic system at highest test dose of […] (sc); type: functional
[7] = molecular target: T1, D(2) dopamine receptor (Rattus norvegicus, UniProt P61169); experiment: Displacement of [3H]spiperone from dopamine receptor D2
T1 sequence (P61169 whole entry): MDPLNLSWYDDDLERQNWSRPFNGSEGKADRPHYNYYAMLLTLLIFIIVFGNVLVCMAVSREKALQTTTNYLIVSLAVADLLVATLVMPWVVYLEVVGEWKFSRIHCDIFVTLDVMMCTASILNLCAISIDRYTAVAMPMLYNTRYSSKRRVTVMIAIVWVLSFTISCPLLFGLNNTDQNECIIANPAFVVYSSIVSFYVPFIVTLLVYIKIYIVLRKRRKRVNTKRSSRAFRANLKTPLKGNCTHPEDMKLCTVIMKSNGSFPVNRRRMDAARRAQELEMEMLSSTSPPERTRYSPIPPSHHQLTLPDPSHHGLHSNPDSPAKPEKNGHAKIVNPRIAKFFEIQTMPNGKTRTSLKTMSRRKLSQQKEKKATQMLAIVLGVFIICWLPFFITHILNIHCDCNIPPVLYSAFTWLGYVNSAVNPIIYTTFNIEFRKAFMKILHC
How it was run: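 Rat striatal membranes in 50 mM potassium phosphate buffer (3 mg original tissue) incubated with 0.5 nM [3H]spiperone for 10 min at 37 °C. Nonspecific binding was defined with 10 μM 6,7-ADTN. Ki was calculated by Cheng–Prusoff; triplicates, 3–7 experiments.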

[8] = tested on: Rattus norvegicus; experiment: In vivo evaluation for DOPA accumulation in the corpus striatum in male rats (sc); type: functional; how it was run: as §2
[9] = species on record: Rattus norvegicus; experiment: Compound was tested for 5-HT behavioral response in reserpine pretreated rats; +5HT syndrome; type: functional, organism-based; how it was run: as §1
[10] = tested on: Rattus norvegicus; experiment: In vivo evaluation for DOPA accumulation in the corpus striatum in male rats at highest test dose of 50 uM/Kg (sc); inactive; type: functional, organism-based; how it was run: as §2
[11] = tested on: Rattus norvegicus; experiment: In vivo evaluation for DOPA accumulation in the hemispheres in male rats at highest test dose of 50 uM/Kg (sc); inactive; type: functional, organism-based; how it was run: as §2
[12] = tested on: Rattus norvegicus; experiment: In vivo evaluation for DOPA accumulation in the limbic system in male rats at highest test dose of 50 uM/Kg (sc); inactive; type: functional, organism-based; how it was run: as §2
[13] = molecular target: T2, 5-hydroxytryptamine receptor 1A (Mus musculus, UniProt Q64264); experiment: In vitro binding affinity against 5-hydroxytryptamine 1A receptor using [3H]-8-OH-DPAT as radioligand in CHO cells (sc); type: cell-based, Cricetulus griseus
T2 sequence (Q64264 whole entry): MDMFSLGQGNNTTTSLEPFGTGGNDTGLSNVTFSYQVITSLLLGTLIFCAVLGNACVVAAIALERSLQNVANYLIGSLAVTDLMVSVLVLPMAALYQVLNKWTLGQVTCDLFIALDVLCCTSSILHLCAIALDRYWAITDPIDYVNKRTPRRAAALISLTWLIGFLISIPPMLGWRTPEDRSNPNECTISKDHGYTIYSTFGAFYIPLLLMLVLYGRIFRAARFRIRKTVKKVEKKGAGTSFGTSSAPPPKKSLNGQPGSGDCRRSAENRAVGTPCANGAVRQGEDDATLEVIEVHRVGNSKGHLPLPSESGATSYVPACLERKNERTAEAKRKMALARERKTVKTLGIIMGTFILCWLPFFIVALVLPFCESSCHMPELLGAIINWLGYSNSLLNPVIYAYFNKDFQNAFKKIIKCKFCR

[14] = molecular target: T3, 5-hydroxytryptamine receptor 1A (Rattus norvegicus, UniProt P19327); experiment: In vitro binding affinity against 5-hydroxytryptamine 1A receptor using [3H]8-OH-DPAT
T3 sequence (P19327 whole entry): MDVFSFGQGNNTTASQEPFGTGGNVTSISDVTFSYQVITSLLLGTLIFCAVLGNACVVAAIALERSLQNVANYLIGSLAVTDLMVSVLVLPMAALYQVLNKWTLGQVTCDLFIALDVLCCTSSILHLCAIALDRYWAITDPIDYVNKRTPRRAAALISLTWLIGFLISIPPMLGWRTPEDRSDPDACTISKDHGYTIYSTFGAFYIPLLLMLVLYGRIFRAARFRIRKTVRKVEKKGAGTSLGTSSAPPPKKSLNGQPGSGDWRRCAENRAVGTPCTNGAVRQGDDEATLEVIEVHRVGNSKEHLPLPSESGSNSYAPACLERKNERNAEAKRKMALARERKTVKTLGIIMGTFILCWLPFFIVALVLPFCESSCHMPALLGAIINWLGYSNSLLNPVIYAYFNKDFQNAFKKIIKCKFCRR
How it was run: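 Rat whole-brain membranes (brainstem and cerebellum removed) in 50 mM Tris pH 8.0 containing NaCl, CaCl2, MgCl2 and 10 μM pargyline, 10 mg tissue per tube. Nonspecific binding was defined with 10 μM 5-HT. IC50 was taken by semi-log linear regression and Ki by Cheng–Prusoff; triplicates.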

[15] = Maximum concentration of the drug at 10 umol/dg administered perorally; type: ADME, organism-based; parameters: route oral; details: in vivo, po
How it was run: (§3)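 Male Sprague-Dawley rats (300 g) with arterial catheters were dosed 24 h after surgery; orally dosed rats were starved 18 h beforehand. Blood was sampled at intervals up to 12 h and analysed by HPLC with fluorescence detection (ex 285, em 365) or by GC/MS. Cmax is in pmol/mL and tmax in min, mean ± SEM, n = 4–6.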

[16] = Maximum concentration of the drug at 2 umol/dg administered intravenously; type: ADME, organism-based; parameters: route intravenous; details: in vivo, iv; how it was run: as §3
[17] = Area under curve at 10 uM/dg administered perorally; type: ADME; details: po
How it was run: (§4)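 Male Sprague-Dawley rats (300 g) carrying arterial catheters, used 24 h after surgery; animals dosed orally were starved 18 h beforehand. Blood was sampled at intervals up to 12 h after dosing. Drug levels were measured by HPLC with fluorescence detection (ex 285, em 365) or by GC/MS, calibrated against spiked blank blood. AUC was taken from concentration-time curves; n = 4–6.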

[18] = Area under curve at 2 uM/dg administered intravenously; type: ADME; details: iv; how it was run: as §4
[19] = Bioavailability in rat; type: ADME, organism-based; details: in vivo
How it was run: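 Blood was drawn at intervals up to 12 h and assayed by HPLC-fluorescence or GC/MS against spiked blank-blood standards. F is the ratio of oral to intravenous areas under the blood concentration-time curves; n = 4–6.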

[20] = Half life of compound at 2 uM/dg administered intravenously; type: ADME, organism-based; details: in vivo, iv; how it was run: as §4
[21] = molecular target: D(2) dopamine receptor (Homo sapiens, UniProt P14416); experiment: In vitro binding affinity against dopamine receptor D2 using [3H]raclopride as radioligand in CHO cells (sc); type: cell-based, Cricetulus griseus
D(2) dopamine receptor (Homo sapiens, UniProt P14416), sequence (P14416 whole entry): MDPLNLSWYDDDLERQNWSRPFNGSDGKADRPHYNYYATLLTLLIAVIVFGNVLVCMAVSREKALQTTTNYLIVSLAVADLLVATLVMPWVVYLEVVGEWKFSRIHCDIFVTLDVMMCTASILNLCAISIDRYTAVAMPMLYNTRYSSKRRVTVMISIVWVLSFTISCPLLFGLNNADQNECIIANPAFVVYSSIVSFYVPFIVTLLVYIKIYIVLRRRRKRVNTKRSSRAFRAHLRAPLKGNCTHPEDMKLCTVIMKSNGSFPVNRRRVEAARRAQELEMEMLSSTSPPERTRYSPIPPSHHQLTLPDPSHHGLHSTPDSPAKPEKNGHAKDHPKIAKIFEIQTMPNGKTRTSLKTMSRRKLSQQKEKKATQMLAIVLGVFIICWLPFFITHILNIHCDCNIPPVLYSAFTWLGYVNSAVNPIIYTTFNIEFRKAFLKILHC

[22] = species on record: Rattus norvegicus; experiment: Maximal reduction in percent (Partial response) of DOPA accumulation rat hemispheres at highest test dose; inactive; type: functional, organism-based; how it was run: as §2
[23] = species on record: Rattus norvegicus; experiment: Maximal reduction in percent (Partial response) of DOPA accumulation rat limbic system at highest test dose; inactive; type: functional, organism-based
[24] = tested on: Rattus norvegicus; experiment: In vivo evaluation for 5-HTP accumulation in the corpus striatum in male rats (po); type: functional; how it was run: as §2
[25] = tested on: Rattus norvegicus; experiment: In vivo evaluation for 5-HTP accumulation in the hemispheres in male rats (po); type: functional; how it was run: as §2
[26] = tested on: Rattus norvegicus; experiment: In vivo evaluation for 5-HTP accumulation in the limbic system in male rats (po); type: functional; how it was run: as §2
[27] = tested on: Rattus norvegicus; experiment: In vivo evaluation for DOPA accumulation in the hemispheres in male rats at highest test dose; inactive; type: functional, organism-based; how it was run: as §2
[28] = tested on: Rattus norvegicus; experiment: Maximal reduction in percent (Partial response) of DOPA accumulation rat corpus striatum at highest test dose of 12.5 uM/Kg (sc); type: functional; how it was run: as §2
[29] = tested on: Rattus norvegicus; experiment: Maximal reduction in percent (Partial response) of DOPA accumulation rat limbic system at highest test dose of 12.5 uM/Kg (sc); type: functional
[30] = Ratio of ED50 values when the compound was administered subcutaneously to that of peroral administration; type: ADME
How it was run: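 Male Sprague-Dawley rats (200–300 g) pretreated with reserpine (5 mg/kg sc, 18 h earlier). Compound given sc or po. 5-HTP accumulation in the limbic system was measured by HPLC with electrochemical detection. ED50 values came from dose-response curves of 4–6 dose levels (n = 4), and the sc ED50 was divided by the po ED50.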

[31] = species on record: Rattus norvegicus; experiment: Maximal reduction in percent (Partial response) of DOPA accumulation rat corpus striatum at highest test dose; inactive; type: functional, organism-based; how it was run: as §2
[32] = Time taken to reach the maximum concentration of compound at 2 uM/dg administered intravenously; type: ADME, organism-based; details: in vivo, iv; how it was run: as §3
[33] = tested on: Rattus norvegicus; experiment: In vivo evaluation for DOPA accumulation in the hemispheres in male rats at highest dose tested at 50 uM/Kg; inactive; type: functional, organism-based; how it was run: as §2
[34] = tested on: Rattus norvegicus; experiment: Maximal reduction in percent (Partial response) of 5-HTP accumulation rat hemispheres at highest test dose of 50 uM/Kg (sc); type: functional; how it was run: as §2
[35] = tested on: Rattus norvegicus; experiment: Maximal reduction in percent (Partial response) of DOPA accumulation rat corpus striatum at highest test dose of 50 uM/Kg (sc); type: functional; how it was run: as §2
[36] = tested on: Rattus norvegicus; experiment: Maximal reduction in percent (Partial response) of DOPA accumulation rat limbic system at highest test dose of 50 uM/Kg (sc); type: functional
[37] = tested on: Rattus norvegicus; experiment: In vivo evaluation for DOPA accumulation in the limbic system in male rats (sc); type: functional; how it was run: as §2
[38] = tested on: Rattus norvegicus; experiment: Maximal reduction in percent (Partial response) of DOPA accumulation rat lhemispheres at highest test dose of 12.5 umol/kg (sc); type: functional; how it was run: as §2
[39] = molecular target: T1, D(2) dopamine receptor; experiment: In vitro binding affinity against dopamine receptor D2 using [3H]-Raclopride as radioligand in CHO cells (sc); type: cell-based
[40] = tested on: Rattus norvegicus; experiment: In vivo evaluation for DOPA accumulation in the hemispheres in male rats at highest test dose of 12.5 uM/Kg (sc); inactive; type: functional, organism-based; how it was run: as §2

SMILES | Behavioral response [1] | ED50 [2] [µmol/kg] | ED50 [3] [µmol/kg] | ED50 [4] [µmol/kg] | Ki [7] [nM] | ED50 [8] [µmol/kg] | Behavioral response [9] | Ki [14] [nM] | ED50 [37] [µmol/kg] | further results
CCCN(CCC)[C@@H]1CCc2ccc3[nH]ccc3c2C1 | Active | 0.25 | 0.41 | 0.2 | 100 | 0.16 |  |  |  | ED50 [5]: inactive; Reduction [6]: 37%
CCCN(CCC)[C@H]1CCc2cccc(O)c2C1 |  | 0.065 | 0.077 | 0.061 | 5070 |  | Active |  |  | ED50 [10]: inactive; ED50 [11]: inactive; ED50 [12]: inactive
CCCN(CCC)[C@H]1CCc2ccc3[nH]cc(C(C)=O)c3c2C1 |  | 0.08 | 0.095 | 0.09 | 3590 |  | Active | 2 |  | Ki [13]: 0.2 nM; Cmax [15]: 606 pM ml-1; Cmax [16]: 849 pM ml-1; AUC [17]: 2224 pM/h/g; AUC [18]: 607 pM/h/g; bioavailability [19]: 72%; half-life at 2 µM [20]: 60 min; Ki [21]: 423 nM; ED50 [22]: inactive; ED50 [23]: inactive; ED50 [24]: 1.1 µmol/kg; ED50 [25]: 1.1 µmol/kg; ED50 [26]: 0.5 µmol/kg; ED50 [27]: inactive; Reduction [28]: 25%; Reduction [29]: 37%; Ratio [30]: 18; ED50 [31]: inactive; Tmax at 2 µM [32]: 2 min
CCCN(CCC)C1CCc2cc3cc[nH]c3cc2C1 (stereo not given) | Active |  |  |  | 350 |  |  | 570 |  | ED50 [33]: inactive; Reduction [34]: 35%; Reduction [35]: 51%; Reduction [36]: 30%
CCCN(CCC)C1CCc2ccc3[nH]ccc3c2C1 (racemic) | Active | 0.08 | 0.11 | 0.1 | 156 | 0.28 |  |  | 0.18 | Reduction [38]: 22%
CCCN(CCC)C1CCc2ccc3[nH]cc(C=O)c3c2C1 (racemic) |  | 0.054 | 0.067 | 0.06 | 120 | 1.8 | Active |  | 0.47 | Ki [39]: 40 nM; ED50 [40]: inactive
